Results on three substances are retold here after article PMC5474437 (EBioMedicine, 2017).

What is called Kd is the equilibrium constant for the complex coming apart. A low value points to higher affinity.

The test system of one series is Lp(a). To be noted: ref Bdeir et al., 1999; cited from earlier work.
The next series deals with HepG2 cells. The experiment in a line: Lipid. It counts as cell-based, human. Put shortly:
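HepG2 cells were grown in DMEM with 10% heat-inactivated FCS at 37 °C, 5% CO2. Human LDL (50 μg/ml) was pre-incubated 30 min at 37 °C with peptide (1 μg/ml) or PBS vehicle. Cells were then exposed to LDL for 2 h. Oil Red O staining followed, and the eluted dye gave relative lipid content.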

A further series relates to mice expressing HNP1. To be noted: ref Abu-Fanne et al., 2016, cited from earlier work.
Series [1] can be described thus: Plasma HNP1 levels in HNP1-transgenic mice, dot blot. It counts as in vivo, mouse. To be noted: Apoe−/− HNP1tg/tg mice, high-fat diet 4 weeks, dot blot against recombinant HNP1. The procedure, abridged: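 Plasma from female HNP1-transgenic Apoe−/− mice after 4 weeks high-fat diet was spotted onto nitrocellulose and blocked in 1% non-fat milk/PBS (0.5–1.0 h, RT). Blots were probed overnight at 4 °C with anti-HNP1 (1:5000), washed in PBS/0.05% Tween 20, then given HRP secondary (1:5000, 1 h, RT) and 3 × 15 min washes. ECL chemiluminescence was the read-out.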

Series [2] deals with Apoe−/− HNP1tg/tg mice. The experiment in a line: Blood cell counts by flow cytometry, HNP1-transgenic mice. It counts as in vivo, mouse. To be noted: transgenic HNP1 expression, vs Apoe−/−, high-fat diet 4 weeks, n = 10. Put shortly: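 Female Apoe−/− HNP1tg/tg mice and Apoe−/− littermates (C57Bl/6 background, ≥10 backcross generations) fed high-fat diet (21% fat, 0.15% cholesterol) for 4 weeks. Blood red cells were lysed (150 mM NH4Cl, 10 mM KHCO3, 0.1 mM diNaEDTA, pH 7.4) and HBSS-washed. Cells were stained for CD115, CD11b, CD45 and Gr1 and analysed by flow cytometry; absolute counts came from counting beads.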

Series [3] concerns Apoe−/− HNP1tg/tg mice on high-fat diet. The experiment in a line: Atherosclerotic lesions in aortic root, HNP1-transgenic Apoe−/− mice. It counts as in vivo, mouse. To be noted: transgenic HNP1 expression, high-fat diet 4 weeks, Ly6G staining, n=10. Put shortly: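 Female Apoe−/− HNP1tg/tg mice (C57Bl/6 background, backcrossed ≥10 generations) fed high-fat diet (21% fat, 0.15% cholesterol) for 4 weeks. Frozen aortic root sections stained with anti-Ly6G (1A8, 1:100), then secondary antibody 30 min at room temperature, with DAPI nuclear counterstain. Images analysed by fluorescence microscopy.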

Series [4] concerns hepatocytes of C57BL/6 wild-type mice. The experiment in a line: Liver perfusion, Dil-LDL uptake in hepatocytes, wild-type mice. Format: in vivo, mouse. To be noted: Dil-LDL 50 μg/ml with HNP1 10 μg/ml, 20 min, 2 ml/min, normocholesterolemic WT mice, flow cytometry, n = 3 per group. Put shortly: (§1)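 Anaesthetised mice underwent laparotomy with double-ligated vena cava. Portal vein cannulated; liver perfused 20 min at 2 ml/min with DiI-labelled human LDL (50 μg/ml) preincubated with 10 μg/ml peptide in PBS, or PBS alone. Liver minced, filtered (100 μm), spun 500 g 5 min, then 36% Percoll-HBSS 800 g 20 min. Top-phase hepatocytes analysed by flow cytometry as fold over background fluorescence; n = 3 per group, Mann-Whitney test.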
(In flow cytometry, cells or beads pass a laser one at a time.)

Series [5] has as its system Apoe−/− HNP1tg/tg mice. The experiment in a line: Plasma lipids and FPLC lipoprotein fractions, HNP1-transgenic mice. It counts as in vivo, mouse. To be noted: transgenic HNP1 expression. Put shortly: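 Female Apoe−/− HNP1tg/tg mice and Apoe−/− littermates were fed high-fat diet (21% fat, 0.15% cholesterol) for 4 weeks. Plasma was stored at −80 °C and triglycerides were measured enzymatically with a kit. For lipoprotein profiles, plasma from 10 animals per group was pooled (0.25 ml) and FPLC gel-filtered on two Superose 6 columns in series.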

The test system of series [6] is plasma lipoprotein fractions (VLDL, LDL, HDL). The experiment in a line: Dot blot of lipoprotein fractions of HNP1-treated mice. Format: binding, mouse. The settings on record: HNP1 10 μg i.v., plasma after 24 h. Put shortly:
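Apoe−/− mice on high-fat diet received 10 μg i.v.; plasma collected after 24 h, pooled (10 animals per group, 0.25 ml) and fractionated by FPLC gel filtration on two Superose 6 columns in series. Fractions spotted on nitrocellulose, blocked in 1% milk/PBS (0.5–1.0 h, RT), probed overnight at 4 °C with anti-HNP1, ApoA, ApoB or ApoC3 (1:5000), HRP secondary 1:5000 (1 h, RT), ECL chemiluminescence.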

Series [7] concerns plasma cholesterol / lipoproteins of hypercholesterolemic mice. The experiment in a line: Precipitation of lipid-bound HNP1 from plasma with anti-HNP1 magnetic beads. It counts as binding, mouse. To be noted: dot blot of precipitate. The procedure, abridged:
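Anti-HNP monoclonal antibody (100 μg) coupled overnight at room temperature to 3.3 × 108 magnetic beads in 1 M ammonium sulfate. Washed beads, at 2 × 109 beads/ml, added to 50 μl plasma from hypercholesterolemic mice incubated with the peptide, then rotated overnight at room temperature. Beads removed; precipitated samples spotted on nitrocellulose and probed by chemiluminescent dot blot with apolipoprotein antibodies.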

In a further series the test system is liver of Ldlr−/− mice. The experiment in a line: Liver perfusion, Dil-LDL uptake, Ldlr−/− mice. To be noted: Dil-LDL 50 μg/ml with HNP1 10 μg/ml, 20 min, 2 ml/min, n = 3 per group. Format: in vivo, mouse. Put shortly: as §1
For another series, the system named is Apoe−/− mice. Description: Plasma lipids after repeated HNP1 treatment. Format: in vivo, mouse. The settings on record: 10 μg every other day i.v., 4 weeks, n = 8–11 per group. The procedure, abridged: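 Female Apoe−/− mice on high-fat diet (21% fat, 0.15% cholesterol) for 8 weeks received peptide (10 μg i.v., every other day) or PBS i.v. over the last 4 weeks. Plasma triglycerides were measured enzymatically with a kit. Blood leukocytes were counted by flow cytometry after red cell lysis, using CD115/CD11b/CD45/Gr1 staining and counting beads. n = 8–11 per group; one-way ANOVA with Bonferroni test.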

The target of series [8] is human neutrophil peptide 1 (human). The experiment in a line: SPR. A general note: SPR reads the build-up and loss of mass on a sensor chip optically.

human neutrophil peptide 1 [HNP1]: the “Interaction with Lp(a)” value in the series on Lp(a) was “shown to interact with Lp(a)”. For the same substance, in the series with HepG2 cells (Ldlr siRNA 100 nM, 24 h, HepG2), the “HNP1-assisted LDL clearance after LDLR silencing” value is recorded as “silencing of LDLR abrogated HNP1-assisted LDL clearance”. The “LDL uptake by HepG2” value in the series with HepG2 cells (human LDL 50 μg/ml, HNP1 1 μg/ml, 2 h, Oil Red O elution) is reported as “strongly enhanced LDL uptake”. Moreover, in the series with mice expressing HNP1 (normocholesterolemic), the “Total cholesterol and LDL plasma levels in mice expressing HNP1” value is “total cholesterol levels as well as LDL plasma levels were reduced in mice expressing HNP1”. The “Lipid deposits in mice with transgenic HNP1 expression” value in the series on mice expressing HNP1 (prolonged periods of high fat diet feeding) is on record as “facilitated the development of very small lipid deposits”. In addition, in [1], the “Plasma HNP1 levels” value lay within 0.5 to 1 µg/mL. Further, the “Blood counts of leukocyte subpopulations” value in the series on Apoe−/− HNP1tg/tg mice [2] is “comparable between the groups”. Besides, the “Number of lesional neutrophils” value in series [3] is given as “The number of lesional neutrophils was not affected”. In series [4], the “LDL uptake in hepatocytes (portal vein perfusion)” value is “vast increase of LDL uptake in hepatocytes”. In addition, the HDL-cholesterol result in the series with Apoe−/− HNP1tg/tg mice [5] (FPLC, pooled plasma of 10 animals per group) is “HDL-cholesterol remained unaffected”. In the series on Apoe−/− HNP1tg/tg mice [5] (high-fat diet 4 weeks, n=10), the Plasma triglyceride levels entry was “triglyceride levels remained unaffected”. Further, the “Detection of HNP1 in lipoprotein fractions” value in [6] (FPLC fractions, dot blot) is “only detected in VLDL and LDL fractions but not in HDL fractions”. In addition, the “Apolipoproteins in HNP1-positive fractions” value in [6] (antibodies to ApoA1, ApoB, ApoC3) was “ApoB and ApoC3 were detected but not ApoA1”. For the same substance, the “Apolipoproteins in anti-HNP1 precipitate” value in series [7] is “precipitate stained positive for ApoB and ApoC3”. Moreover, the “LDL uptake in the liver (portal vein perfusion), Ldlr−/−” value in the series with liver of Ldlr−/− mice is reported as “failed to stimulate LDL uptake in the liver”. The “Plasma cholesterol levels after repeated treatment” value in the series with Apoe−/− mice (vs baseline, PBS not different from baseline) is given as “lowered plasma cholesterol levels below baseline levels”. Further, the “Plasma triglyceride levels and blood leukocyte counts after repeated treatment” value in the series with Apoe−/− mice is reported as “not affected by HNP1 treatment”.
With “human ApoB (from UniProt P04114 28-4563) (natural protein)”, in series [8], the dissociation constant (Kd) stood at 2.45 nM.
Same read-out and setting: to “human ApoC3 (from UniProt P02656 21-99) (natural protein)” belongs 0.0358 nM.
